Published values pooled from the literature.
Lines come from different studies, so protocols differ.
Target: Cannabinoid receptor 2 (CNR2, Homo sapiens, UniProt P34972)
Observed: ligand displacement
Technique: radioligand

| SMILES | conditions | Ki [nM] |
| --- | --- | --- |
| CCOC(=O)C(CC)(CCCSCCOCCOCCOCCOCCNC(=O)OC(C)(C)C)NC(=O)c1ccc(C2CC2)c(Cc2ccc(F)cc2)n1 (stereo not drawn) | cell membranes | 140 |
| CCCc1cc(O)c2c(c1)OC(C)(C)[C@@H]1CCC(C)=C[C@@H]21 | cell membranes | 105 |
| Cc1c(C(=O)Nc2ccc(F)nc2)nc(-c2ccc(Cl)cc2Cl)n1-c1ccc(OS(=O)(=O)CCC(F)(F)F)cc1 | cell membranes | 1.4 |
| CCOC(=O)[C@](CC)(CCC[S+]([O-])CCOCCOCCNC(=O)OC(C)(C)C)NC(=O)c1ccc(C2CC2)c(Cc2ccc(F)cc2)n1 (stereo partly drawn) | cell membranes | 29 |
| CCCCCc1cc2c(c(O)c1C(=O)O)C1C=C(C)CCC1C(C)(C)O2 (stereo not drawn) | cell membranes | 1650 |
| CCCS(=O)(=O)Oc1ccc(-n2c(-c3ccc(Cl)cc3Cl)nc(C(=O)NN3CCCCC3)c2C)cc1 | cell membranes | 35 |
| CCCCCc1cc(O)c2c(c1)OC(C)(C)c1cc(O)c(C)cc1-2 | cell membranes | 11 |
| Cc1nc([C@@](C)(CC2CC2)NC(=O)c2cc(OCC(F)(F)F)c(C3CC3)cn2)no1 | cell membranes | 76 |
| CCCCCn1c2ccccc2c2cc(C(=O)NCC3CCN(CC(=O)NC(C)(C)C)CC3)ccc21 | – | > 5000 |
| C=CCC(CC)(NC(=O)c1ccc(C2CC2)c(Cc2ccc(F)cc2)n1)C(=O)OCC (stereo not drawn) | cell membranes | 0.8 |
| CCCCCc1cc(O)c2c(c1)OC(C)(C)[C@@H]1CC=C(C)[C@H](O)[C@@H]21 | cell membranes | 30 |
| CCOC(=O)C(CC)(CCCSCCOCCOCCOCCNC(=O)OC(C)(C)C)NC(=O)c1ccc(C2CC2)c(Cc2ccc(F)cc2)n1 (stereo not drawn) | cell membranes | 138 |
| CC/C(=C(\c1ccc(O)cc1)c1ccc(OCCN(C)C)cc1)c1ccccc1 | cell membranes | 900 |
| CCCCCn1cc(C(=O)C2C(C)(C)C2(C)C)c2ccccc21 | cell membranes | 4.51 |
| CCOC(=O)C(CC)(CCCSC)NC(=O)c1ccc(C2CC2)c(Cc2ccc(F)cc2)n1 (stereo not drawn) | cell membranes | 1.3 |
